Compound activity as filed in PubChem.
Arrestin-AP2 inh = blocks beta-arrestin peptide binding to AP2 adaptin; inhibition, % at 10 µM; FITC-arrestin peptide / GST-AP2 beads, flow cytometry; AP2 beta2 appendage carries R879A mutation; 0.31% of 340,000 active;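 active = inhibition above a set limit, near 3 SD of compounds lacking own fluorescence, cut at about 54% in these data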
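Measured by: flow cytometry, FL1 (488/535 nm); Material: AP2 appendage R879A on GSH beads; Evaluation: percent response; Timing: pre-incubation 12 min, peptide binding 1 h, room temperature; Also added: 50 nM FITC-arrestin peptide; Medium: PBS with 0.05% Tween 20 and 0.1% BSA.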
Neddyl block = blocks human cullin neddylation. TR-FRET cullin neddylation, biochemical. inhibition, % at 25 µM. 0.58% of 360,000 active. AID 651699; in the data active = inhibition above about 36%
Efflux pump mplx = antifungal efflux pump inhibition, Nile Red retention; S. cerevisiae Candida pump triplex; inhibition, % at 10 µM; 0.44% of 330,000 active;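 active = plate passing quality check with inhibition over a set limit, or well fluorescence over plate mean plus 4 SD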;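 note: Nile Red retained in pooled yeast measured as flow cytometry median fluorescence; higher means more Nile Red kept so more efflux inhibition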
Pemphigus Ab inh = human desmoglein-3 autoantibody binding inhibition | P32926 | DSG3-coupled beads, scFv-anti-DSG3-GFP binding, flow cytometry; stronger effect = lower value | binding (percent of control), % at 10 µM | 0.48% of 310,000 active | AID 588358;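 active = binding more than 3 SD below its plate's average and above zero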;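 note: hits lower antibody fragment binding to DSG3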
A number is an active result; – = inactive; · = no result shown. Rows were chosen to be rich in hits. Some 1.7% of all compounds tested hit in one or more screens of this group.

SMILES | Arrestin-AP2 inh | Neddyl block | Efflux pump mplx | Pemphigus Ab inh
COc1ccc2cc(-c3[nH]ncc3CN3C[C@@H]4CCC[C@H]3C4)ccc2c1 | – | – | – | –
CCc1nnc(NC(=O)CSc2ccc(-c3ccc(-n4cccn4)cc3)nn2)s1 | – | – | – | 77
O=C(O)c1cc(O)c2c(c1)[C@H]([C@H]1c3cc(C(=O)O)cc(O)c3C(=O)c3c(O[C@@H]4O[C@H](CO)[C@@H](O)[C@H](O)[C@H]4O)cccc31)c1cccc(OC3O[C@H](CO)[C@@H](O)[C@H](O)[C@H]3O)c1C2=O (some centres undefined) | – | – | – | -9.0
CCCCCn1c(SCC(=O)c2ccccc2)nc2cc(C(=O)NCC3CCCO3)ccc2c1=O (centres undefined) | – | – | · | –
COc1cc(CN(C(=O)c2cccs2)C2CCS(=O)(=O)C2)cc(OC)c1OC (centres undefined) | – | – | – | –
COc1cccc(-c2nc(CS(=O)CC(=O)NC3CCCCC3)c(C)o2)c1 (centres undefined) | – | – | – | 55
CN(Cc1cccc(F)c1)C(=O)CNS(=O)(=O)c1ccc2ccccc2c1 | – | – | – | –
CCOC(=O)c1cc2c(nc1NC(=S)Nc1ccccc1)CC(C)(C)OC2 | – | – | – | –
Cc1cc(C)c(C(O)c2ncc(-c3ccccc3F)[nH]2)c(C)c1 (centres undefined) | · | – | · | ·
Cc1ccc(Oc2ccc(S(=O)(=O)N3CCOCC3)cc2C(N)=O)c(-n2nc3ccccc3n2)c1 | – | 37.6 | – | –
COc1ccc(CC(=O)NC2CCCCCC2)c(OC)c1 | – | – | – | -48
Cc1ccc2cc(-c3noc(C4CCCO4)n3)c(=O)[nH]c2c1 (centres undefined) | – | · | – | –
COC(=O)c1cc(OC)c(OC)cc1NC(=O)C(C)Sc1ccc(C)cc1 (centres undefined) | – | – | – | –
CCOC(=O)c1sc(Nc2nc3c(F)cccc3s2)cc1C | – | – | – | 78
CCn1nc(C)cc1C(=O)N1CCCC(Nc2ccc(F)c(F)c2)C1 (centres undefined) | – | – | – | –
CC(=O)N1Cc2ccccc2CC1C(=O)OCC(=O)c1c(N)n(C)c(=O)n(C)c1=O (centres undefined) | – | – | · | –
O=C(O)[C@H](Cc1c[nH]c2ccccc12)Nc1ncccc1[N+](=O)[O-] | – | – | – | –
CC(=O)Oc1ccc(C(=O)Nc2cccc3c2CCCC3)cc1 | – | – | – | –
COc1ccc(-c2csc(NC(=O)c3cc(C)on3)c2C#N)cc1OC | – | – | – | 79
COC(=O)c1scc(C)c1N/N=C(\C)c1ccc(F)cc1 | – | · | – | -28
CCc1ccccc1NC(=O)CNC(=O)c1cc(C2CC2)nc2c1cnn2C(C)C | – | 60 | – | ·
c1ccc(-c2nc3ccccn3c2NC2CCCC2)nc1 | – | 39 | – | ·
NC(=O)c1c(NC(=O)c2ccccc2F)sc2c1CCCC2 | – | · | – | –
COc1cc(C(=O)NCC2CCCO2)ccc1OCc1ccccc1Cl (centres undefined) | – | – | – | –
CC(NS(=O)(=O)/C=C/c1ccccc1)c1ccccc1 (centres undefined) | – | – | – | –
SMILES | Arrestin-AP2 inh | Neddyl block | Efflux pump mplx | Pemphigus Ab inh
Cc1ccsc1/C=C/C1=Cc2c(sc(NC(=O)CSc3n[nH]c(N)n3)c2C#N)C(C)(C)C1 | – | – | – | 70
CCOC(=O)Cc1csc(SCC(=O)Nc2cc(C)ccc2OC)n1 | – | – | – | –
[O-][n+]1c2ccccc2cc2ccccc21 | – | 45.0 | – | –
Nc1c(S(=O)(=O)c2ccccc2)cnc2c(-c3ccc(F)cc3)cnn12 | – | – | – | -18
CCOc1ccc(NC(=O)c2cn(-c3ccc(OCC)cc3)c(=O)c3cc(OC)c(OC)cc23)cc1 | – | – | – | ·
CCn1c(-c2csc(-c3ccccc3)n2)n[nH]c1=S | – | – | – | -34
CCc1ccc(NC(=O)CCn2nc(C)c(S(=O)(=O)N3CCCCC3)c2C)cc1 | – | – | – | –
Nc1nc2c(c(=O)[nH]1)C(c1cccc3ccccc13)C1=C(N2)c2ccccc2C1=O (centres undefined) | – | – | · | 41
CN(C(=O)COC(=O)CN1C(=O)c2cccc([N+](=O)[O-])c2C1=O)c1ccccc1 | – | – | – | 77
c1ccc(Nc2nc(-c3ccccc3)ns2)cc1 | – | – | – | 58
Cc1ccc2c(n1)sc1c(-c3ccc(Br)cc3)c(C#N)c(N)nc12 | – | – | – | 74
CC(C)NC(=O)C1(C)CCN1C(=O)C1(c2ccccc2)CCCC1 (centres undefined) | · | – | · | ·
CCN(CC)S(=O)(=O)c1ccc(C(=O)NC(=S)N2CCN(c3ccccc3O)CC2)cc1 | · | – | · | –
O=C(/C=C/c1ccccc1)c1c[nH]c2ccccc12 | – | – | – | 64
CC1(C)Cc2cccc(OCC(=O)NCc3ccccc3F)c2O1 | – | – | – | ·
O=c1[nH]c(C2CCN(S(=O)(=O)c3ccccc3F)CC2)nc2c1nnn2Cc1ccc(OC(F)(F)F)cc1 | – | – | – | ·
CCCCCCOc1ccc(/C=N/NC(=O)C2CC2)cc1 | – | – | – | –
